Screening results as filed in PubChem.
OX1R antag-1 – OX1R (human) antagonism; O43613; OX1R-expressing cells, FRET antagonist read-out; inhibition, % at 6.6 µM; hit rate 1.8% among 330,000; AID 485270; in the data active means inhibition mostly above about 38%, no sharp cut-off; inactive means mostly below about 40%;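 further: 0% = agonist challenge alone and 100% = reference antagonist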
Target sequence (O43613 whole entry, looked up): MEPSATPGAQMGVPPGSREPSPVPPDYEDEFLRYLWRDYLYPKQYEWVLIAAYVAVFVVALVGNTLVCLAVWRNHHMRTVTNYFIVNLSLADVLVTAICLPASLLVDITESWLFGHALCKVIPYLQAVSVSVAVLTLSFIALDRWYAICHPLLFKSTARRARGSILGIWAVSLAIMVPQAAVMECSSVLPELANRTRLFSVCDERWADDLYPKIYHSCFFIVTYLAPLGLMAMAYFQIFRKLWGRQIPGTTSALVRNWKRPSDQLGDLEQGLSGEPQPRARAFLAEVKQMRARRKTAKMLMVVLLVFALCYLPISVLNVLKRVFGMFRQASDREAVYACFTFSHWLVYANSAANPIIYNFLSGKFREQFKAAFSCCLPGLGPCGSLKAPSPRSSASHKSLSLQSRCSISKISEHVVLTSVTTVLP
TAAR1 ag – human TAAR1 agonism; Q96RJ0; CHO RD-HGA16 TAAR1, Fluo-8 calcium fluorescence; vehicle wells 0%, saturating PEA agonist 100%; activation, % at 3 µM; hit rate 0.99% among 360,000; AID 624467;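 active means activation above the mean activation of all test compounds in the run plus 3 SD, cut at about 38% in these data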
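System: CHO-derived RD-HGA16 cells with stable Gα16 and human TAAR1. Times: 17-24 h plating, Fluo-8 75 min 37 °C, 30 min RT. Measured by: calcium-sensitive Fluo-8 signal, excitation 470-495, emission 515-575 nm. Read-out basis: % activation relative to PEA EC100 response. Control set: DMSO and PEA EC100. Repeats: no replicates (n 1).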
OX1R antag-2 – antagonists of human orexin 1 receptor; O43613; CHO/OX1R cells, Fluo-8 calcium fluorescence, orexin A; inhibition, % at 5 µM; hit rate 0.43% among 330,000; AID 434989;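 active means inhibition above its plate's threshold, mean inhibition of all tested compounds on the plate plus 3 SD, cut at about 37% in these data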;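 further: 0% = orexin A challenge wells and 100% = SB-334867-A antagonist wells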
TAAR1 antagonist – antagonists of human TAAR1. CHO RD-HGA16 TAAR1, Fluo-8 calcium fluorescence, antagonist. AID 624466. hit rate 1.5% among 360,000. inhibition, % at 3 µM;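 active means inhibition above a per-plate cutoff, the mean inhibition of test compounds on that plate plus 3 SD, cut at about 49% in these data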;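 further: 0% = DMSO plus EC80 beta-PEA response and 100% = DMSO alone without agonist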
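Test system: hTAAR1-expressing CHO RD-HGA16 cells, Gα16-coupled; Probe or stimulus: EC80 β-phenethylamine stimulus; Compound dosing: single nominal final test compound concentration of 3 µM; Timing: 140 s kinetic read after compound, 140 s after agonist; Signal: Fluo-8 calcium-sensitive fluorescence; Measure: % inhibition of agonist calcium response; Controls: DMSO and EC80 PEA controls.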
CHO parental Ca – signal in parental CHO cells, OX1R antagonist counter-screen; parental CHO-K1, ATP-induced calcium, Fluo-8 fluorescence; inhibition, % at 5.6 µM; hit rate 0.63% among 330,000;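 active means inhibition above that plate's mean sample inhibition plus 3 SD, cut at about 26% in these data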;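 further: 0% = ATP-challenged DMSO wells and 100% = DMSO wells without ATP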
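Material: parental CHO cells / Compound: single nominal dose of 5.6 µM per compound / Signal: Fluo-8 fluorescence / Replicates: singlicate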
TAAR1 ag conf – human TAAR1 agonism, confirmed. hit rate 82% among 2,400. CHO RD-HGA16 TAAR1, Fluo-8 calcium fluorescence; scaled: DMSO 0%, maximal phenethylamine 100%. activation, % at 3 µM. shares compounds with TAAR1 ag. AID 651783;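 active means activation above a cutoff set at the run's mean compound activation plus 3 SD, cut at about 39% in these data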
Ga16 nonsel ag – counter-screen for TAAR1 agonists: nonselective agonists in parental cells. activation, % at 3 µM. shares compounds with TAAR1 ag. CHO-Ga16 parental, Fluo-8 calcium fluorescence; normalized to maximal ATP response, DMSO zero. hit rate 50% among 2,400;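 active means activation above the run cutoff, the mean activation over all tested wells plus 3 SD, cut at about 12% in these data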;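 further: 0% = DMSO wells and 100% = maximal ATP response on the peak over basal ratio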
TAAR1 desensitize – counter-screen for human TAAR1 agonists: agonists that desensitize TAAR1; shares compounds with TAAR1 ag; CHO RD-HGA16 hTAAR1, Fluo-8 calcium, beta-PEA response inhibition; inhibition, % at 3 µM; hit rate 46% among 2,400; AID 651951;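 active means inhibition above the run cutoff, the mean inhibition of all test compounds plus 3 SD, cut at about 49% in these data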;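 further: beta-PEA stimulus applied at its EC80; loss of beta-PEA calcium signal after compound pretreatment read as receptor desensitization; 0% = DMSO with beta-PEA at EC80 and 100% = DMSO alone without agonist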
Ga16 nonsel ant – nonselective Ga16 antagonism, counter-screen; shares compounds with TAAR1 ag; CHO-Ga16 ATP-induced calcium, Fluo-8 fluorescence; hit rate 39% among 2,400; AID 651952; inhibition, % at 3 µM;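 active means inhibition above the plate's mean compound inhibition plus 3 SD, computed per plate, cut at about 22% in these data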;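 further: 0% = EC80 ATP with DMSO and 100% = DMSO wells without ATP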
An asterisk follows results filed as active. Hits are enriched below; roughly 3.9% of the tested compounds scored in any of these assays.

Screening CCc1nc2ccc(C(=O)NCCCN3CCCC3=O)cn2c1N(C)Cc1ccc(OC)cc1 returned TAAR1 ag 2 and TAAR1 antagonist -21.
For Cn1cc(C=O)c2cc(F)ccc21 the results were OX1R antag-1 12, TAAR1 ag 3, OX1R antag-2 -10, TAAR1 antagonist -7 and CHO parental Ca -3.
C=CCN1[C@@H](C)[C@H](c2ccccc2)Oc2cccc(NCCc3ccccc3)c2S1(=O)=O was read as TAAR1 ag 97*, TAAR1 antagonist 36, TAAR1 ag conf 72*, Ga16 nonsel ag 1, TAAR1 desensitize 19 and Ga16 nonsel ant 9.
`Cc1ccc(S(=O)(=O)N/N=C/c2ccc(OC3CSC3)cc2)cc1` gave OX1R antag-1 -5, TAAR1 ag 91*, OX1R antag-2 84*, TAAR1 antagonist 93*, CHO parental Ca 56*, TAAR1 ag conf 98*, Ga16 nonsel ag 56*, TAAR1 desensitize 97* and Ga16 nonsel ant 71*.
Screening CCC(C)NCCOc1ccc(C(C)(C)c2ccccc2)cc1 (stereo unspecified) returned OX1R antag-1 -7, TAAR1 ag 54*, OX1R antag-2 -6, TAAR1 antagonist -7, CHO parental Ca 3, TAAR1 ag conf 69*, Ga16 nonsel ag 39*, TAAR1 desensitize 34 and Ga16 nonsel ant 26*.
`CCCCCCC(=O)N=Nc1c(O)[nH]c2ccc([N+](=O)[O-])cc12` gave OX1R antag-1 39, TAAR1 ag 0, OX1R antag-2 -14, TAAR1 antagonist -15 and CHO parental Ca -12.
`CCCCN(C)c1c(C)nc2ccc(C(=O)Nc3ccc(OC)c(OC)c3)cn12` gave TAAR1 ag 63*, TAAR1 antagonist 16, TAAR1 ag conf 85*, Ga16 nonsel ag 48*, TAAR1 desensitize 23 and Ga16 nonsel ant 10.
For O=C1c2ccccc2C(=O)c2c1ccc(C(=O)N1CCCCC1)c2NCCO the results were OX1R antag-1 25, TAAR1 ag 6, OX1R antag-2 -11, TAAR1 antagonist -3 and CHO parental Ca 6.
O=C(NCCc1cccs1)c1ccc(Cl)cc1 was read as OX1R antag-1 11, TAAR1 ag 79*, OX1R antag-2 -15, TAAR1 antagonist 47, CHO parental Ca -11, TAAR1 ag conf 84*, Ga16 nonsel ag 2, TAAR1 desensitize 76* and Ga16 nonsel ant 7.
Screening Cc1nc2ccccc2n1-c1ccccc1 returned OX1R antag-1 12, TAAR1 ag 8, OX1R antag-2 -20, TAAR1 antagonist 2 and CHO parental Ca -8.
For CC1=C(C(=O)Nc2ccccc2C(=O)N2CCN(c3ccccc3)CC2)SCCO1 the results were TAAR1 ag 2 and TAAR1 antagonist -4.
Screening CCCCc1c(Cc2cccc(F)c2)ncn1CCc1ccccc1OC returned TAAR1 ag 48*, TAAR1 antagonist 32, TAAR1 ag conf 48*, Ga16 nonsel ag 11, TAAR1 desensitize 50* and Ga16 nonsel ant 33*.
For O=C(Nc1ccc(N2CCCCC2)cc1)c1ccc(F)cc1 the results were OX1R antag-1 13, TAAR1 ag 98*, OX1R antag-2 -10, TAAR1 antagonist 85*, CHO parental Ca 11, TAAR1 ag conf 53*, Ga16 nonsel ag 13*, TAAR1 desensitize 18 and Ga16 nonsel ant 18.
Screening CN1CCN(/N=C/c2ccc(N(c3ccccc3)c3ccccc3)cc2)CC1 returned OX1R antag-1 9, TAAR1 ag 73*, OX1R antag-2 -12, TAAR1 antagonist 50*, CHO parental Ca -4, TAAR1 ag conf 72*, Ga16 nonsel ag 28*, TAAR1 desensitize 56* and Ga16 nonsel ant 35*.
For Cc1cccc(C(=O)NC(=S)NNC(=O)COc2c(C)cccc2C)c1 the results were OX1R antag-1 9, TAAR1 ag 126*, OX1R antag-2 -15, TAAR1 antagonist 90*, CHO parental Ca 1, TAAR1 ag conf 143*, Ga16 nonsel ag 119*, TAAR1 desensitize 96* and Ga16 nonsel ant 63*.
CC(C)NC(=S)NC(=O)c1ccc(-c2ccccc2)cc1 was read as OX1R antag-1 8, TAAR1 ag 49*, OX1R antag-2 -26, TAAR1 antagonist -4, CHO parental Ca -19, TAAR1 ag conf 26, Ga16 nonsel ag 11, TAAR1 desensitize 14 and Ga16 nonsel ant 16.
For Cc1cc(C)c(O)c(NC(=S)NC(=O)Cc2ccccc2)c1 the results were OX1R antag-1 6, TAAR1 ag 95*, OX1R antag-2 6, TAAR1 antagonist 72*, CHO parental Ca -3, TAAR1 ag conf 85*, Ga16 nonsel ag 48*, TAAR1 desensitize 54* and Ga16 nonsel ant 37*.
Screening O=C(NCc1ccccc1)C(c1ccco1)N(C(=O)c1ccccn1)c1ccccc1 (stereo unspecified) returned OX1R antag-1 19, TAAR1 ag -1, OX1R antag-2 -6, TAAR1 antagonist -10 and CHO parental Ca -17.
Cc1ccc(S(=O)(=O)N2CCC(=O)N([C@H](COCc3ccc(Cl)c(Cl)c3)Cc3ccccc3)CC2)cc1 was read as TAAR1 ag 0 and TAAR1 antagonist 7.
Screening O=C(Nc1ncn[nH]1)c1cc([N+](=O)[O-])ccc1Cl returned OX1R antag-1 8, TAAR1 ag -1, OX1R antag-2 -18, TAAR1 antagonist 5 and CHO parental Ca -7.
Screening N#Cc1cccc(NC(=O)Nc2cccs2)c1 returned OX1R antag-1 32, TAAR1 ag 58*, OX1R antag-2 21, TAAR1 antagonist 17, CHO parental Ca 26, TAAR1 ag conf 74*, Ga16 nonsel ag 16*, TAAR1 desensitize 40 and Ga16 nonsel ant 27*.
For Cc1c(Cl)cccc1NC(=O)Cc1ccc([N+](=O)[O-])cc1 the results were OX1R antag-1 5, TAAR1 ag 56*, OX1R antag-2 -16, TAAR1 antagonist 18, CHO parental Ca -1, TAAR1 ag conf 31, Ga16 nonsel ag 17*, TAAR1 desensitize 15 and Ga16 nonsel ant 13.
